The data set can be described thus: Toxicity liver stage against HepG2, at 10uM. Format: cell-based. Set-up: test concentration 10 uM, cell line HepG2-A16-CD81EGFP. Particulars: human, HepG2-A16-CD81EGFP cells; read-out: INHIBITION
In short, it runs like this: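 Uninfected HepG2-A16-CD81EGFP cells, 3 × 10^3 per well, 1536-well, plated on prespotted compound at 10 μM final, parasite-free screening media added to match infected plates; puromycin 10 μM positive, DMSO 0.5% negative; run in parallel with 48 h PbLuc assay at 37 °C, 5% CO2; viability by CellTiter-Glo luminescence, normalized to controls.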
Regarding `Cc1cn2c(n1)CCC(NS(=O)(=O)c1sc(C)nc1C)C2` (stereo not given), the cytotoxicity at 10 µM was -20.8%. Consider `Cn1ncnc1CNC1CCc2cc(Cl)ccc21` (stereo not given), for which the cytotoxicity at 10 µM was found to be 9.57%. `CC(=O)Nc1ccc(-c2cn(CCn3c(C)cc(C)nc3=O)nn2)cc1`: the cytotoxicity at 10 µM amounted to 5.03%.

Take `COc1ccc(F)cc1CN1CCCn2nc(CNS(C)(=O)=O)cc2C1`: the cytotoxicity at 10 µM came to 2.23%.

As for `Cc1nccn1-c1ccc(NS(=O)(=O)c2cccnc2)cn1`, the cytotoxicity at 10 µM is -4.73%. On to `C=C(C)COc1ccccc1NC(=O)N1CCOCC1CO` (stereo not given), for which the cytotoxicity at 10 µM was -4.1%. Regarding `O=C1CCC(C(=O)N(Cc2ccsc2)CC2CCCO2)=NN1` (stereo not given), the cytotoxicity at 10 µM is -7.97%. For `COc1cc(N2C[C@H]3CN(C(=O)c4cnccn4)C[C@H]3C2)ncn1`, the cytotoxicity at 10 µM was -141%. For the compound `O=C1CC(C(=O)NCCN2CCOC2=O)c2cc(F)ccc2N1` (stereo not given), the cytotoxicity at 10 µM was -0.511%. The figure for `CCCn1nc(C)c(CNC(=O)C2COc3c(cccc3OC)C2)c1C` (stereo not given) is -11.8%; for `CS(=O)(=O)N1CC[C@@H]2[C@@H](CCC(=O)N2CCC2=CCCCC2)C1` it is -5.64%.

As to `CNC(=O)C1CCN(C(=O)c2ccn(-c3ccc(F)cc3)n2)CC1`, the cytotoxicity at 10 µM is -2.7%. For `NC(=O)C(NCc1cccs1)c1ccccc1` (stereo not given), the cytotoxicity at 10 µM was -41.5%. On to `O=C1CCC2(CCNCC2)CN1CCCNc1cccnc1`, for which the cytotoxicity at 10 µM was -6.46%.

On to `CC(C)(CCS(C)(=O)=O)CNC(=O)NC1CCCC1(C)C` (stereo not given), for which the cytotoxicity at 10 µM is 6.7%.

In the case of `Cc1cc(CN(C)C2CCCN(Cc3noc(C)n3)C2)no1` (stereo not given), the cytotoxicity at 10 µM was found to be 1.46%. The figure for `CN(CCCNS(=O)(=O)N1CCC2(CC1)OCCO2)c1ccccc1` is 9.13%; for `CC(C)CNC(=O)[C@H]1CCS(=O)(=O)[C@@H]2CN(Cc3ccc(Cl)cc3)C[C@H]12` it is -13.9%; for `CN(C)S(=O)(=O)c1cccc(CNc2cc(CO)ccc2Cl)c1` it is 5.36%.

For `O=C(CC1CCCC1)NCCS(=O)(=O)N1CCN(c2ccccc2)CC1`, the cytotoxicity at 10 µM is -4.07%. With `Cc1oc(C)c(C(=O)NCc2ccccc2S(=O)(=O)N(C)C)c1C`, the cytotoxicity at 10 µM turned out to be 1.97%. In the case of `Cc1c(Cn2c(=O)cnc3ccccc32)cnn1C`, the cytotoxicity at 10 µM is -0.473%. The figure for `Cc1ccc2[nH]c(C3CCN(C)CC3)nc2c1` is 6.79%; for `O=C(c1cc(C2CC2)[nH]n1)N1CCN(Cc2ccccc2)CC1` it is -5.94%; for `CN(C)c1ncc(-c2cc(C(=O)O)n(CC3CC3)c2)cn1` it is -9.23%. With `Cn1cc(C(=O)NCCC(=O)N2CCCCC2)c(-c2cccnc2)n1`, the cytotoxicity at 10 µM was -5.93%. Turning to `CNC(=O)NC(C)c1nc(-c2ccccc2)c[nH]1` (stereo not given), the cytotoxicity at 10 µM came out at 0.995%.

Take `O=C(NCCN1CCOCC1)c1cnc(-c2ccccc2F)s1`: the cytotoxicity at 10 µM is 0.277%. Take `O=C(NCCCN1CCCC1)c1n[nH]c(=O)c2ccccc12`: the cytotoxicity at 10 µM was -6.62%. Take `CN(C)C(=O)Cc1ccc(NC(=O)c2cn(C)nn2)cc1`: the cytotoxicity at 10 µM is -5.27%. With `O=C(NCCC(=O)N1CCCC1)C(OC1CCCC1)c1ccccc1` (stereo not given), the cytotoxicity at 10 µM was -4.36%. Turning to `Cc1ccc(C(NC(=O)C2CCC(O)CC2)c2cccnc2)cc1C` (stereo not given), the cytotoxicity at 10 µM stood at 24.2%. Regarding `CN1CCCN(c2cnn(Cc3ccncc3)c(=O)c2)CC1`, the cytotoxicity at 10 µM was 6.75%. As to `O=C(Cn1cccc2oc(=O)nc1-2)NCC1Cc2ccccc2O1` (stereo not given), the cytotoxicity at 10 µM is -7.79%. Take `CN(C)S(=O)(=O)NCC(Cc1cccc(F)c1)N1CCNC1=O` (stereo not given): the cytotoxicity at 10 µM was -3.55%.

As to `O=C(c1cc(C2CC2)on1)N1CC[C@]2(C[C@H](Oc3cccnc3)CO2)C1`, the cytotoxicity at 10 µM is -9.63%. Regarding `O=C(NC1CC2(CCN(CCO)CC2)c2ccccc21)c1ccno1` (stereo not given), the cytotoxicity at 10 µM was -12.2%. For `Cc1nn(C)c2nc(N(CCOc3ccccc3)CC3CCCO3)sc12` (stereo not given), the cytotoxicity at 10 µM stood at 46.8%.

For the compound `Cc1nn(C)c(C)c1CN(C)c1nc(C2CCCC2)nc2c1cnn2C`, the cytotoxicity at 10 µM turned out to be 27.9%.

For `CN(C)C(C(=O)N1CCN(S(N)(=O)=O)CC1)c1ccccc1F` (stereo not given), the cytotoxicity at 10 µM stood at 0.199%. With `NC(=O)CCn1cc(CNCCCc2ccccc2O)c2ccccc21`, the cytotoxicity at 10 µM came out at 8.92%. The same measure for `Cc1nn(C)c(C)c1CC(C)NC(=O)NCc1ccoc1C` (stereo not given): 0.43%; for `CN1CCC(Cc2cc(Nc3ncccn3)ncn2)CC1`: 1.05%. For the compound `C=C(C)CN(CC)C(=O)CN1CCCC1C(=O)N(C)C` (stereo not given), the cytotoxicity at 10 µM turned out to be 8.52%. The same measure for `FC(F)COc1ccccc1NCc1nnsc1Cl`: -2.63%; for `CN1CCOC(CN(C(=O)Cc2ccccc2F)c2nccs2)C1` (stereo not given): -11.7%; for `Cc1noc2ncc(C(=O)NCC3CCCOC3)cc12` (stereo not given): -8.42%.

`Cn1c(N)c2c(=O)n(C)c(-c3ccc(Cl)cc3Cl)cc2c(C#N)c1=O`: the cytotoxicity at 10 µM is -5.43%. As to `Cc1cnn(CC(C)NCc2c(C)nn(Cc3ccccc3)c2C)c1` (stereo not given), the cytotoxicity at 10 µM is -4.66%. Consider `Cn1cnnc1CN1CCC2(CCC(=O)N(Cc3ccccn3)C2)CC1`, for which the cytotoxicity at 10 µM was found to be 7.82%. The figure for `CN(Cc1nc2ccsc2c(=O)[nH]1)CC1CCCCC1` is -1.05%; for `Cc1nc(COC[C@H]2CCC[C@]23CN(C2CCOC2)CCO3)cs1` (stereo not given in full) it is -79.5%; for `CCOc1cc(/C=C/c2ncc(C(=O)O)s2)cc(Br)c1OC` it is 7.59%.

For the compound `CCN(C(=O)c1nc2c(s1)CCCN2Cc1ccccc1)C(C)C`, the cytotoxicity at 10 µM was 14.2%. Regarding `CN(Cc1cc(Br)c2c(c1)OCO2)Cc1cscn1`, the cytotoxicity at 10 µM was -12.2%. For `COCCNC(C)c1ccc(-c2cccnc2)cc1` (stereo not given), the cytotoxicity at 10 µM was 2.7%. For `Cc1cc(CN(C)C(C(=O)O)c2cccc(C(F)(F)F)c2)on1` (stereo not given), the cytotoxicity at 10 µM is -6.33%. The same measure for `Nc1nc2c(s1)C(c1c(F)cccc1Cl)CC(=O)N2` (stereo not given): 4.21%; for `Cc1ccccc1CN1CCC2(CC1)CN(S(=O)(=O)c1ccccc1)C2`: -2.78%; for `CC(C)(C)c1nc(CC(=O)NC2CCN(C3CC3)C2)cs1` (stereo not given): -9.25%. `Nc1nc(NCCc2[nH]nc3c2CCCC3)cc(N2CCOCC2)n1`: the cytotoxicity at 10 µM came out at 0.666%. The figure for `CC(C)c1n[nH]c(C2CN(Cc3nnc(C4CC4)o3)CCO2)n1` (stereo not given) is -10.1%; for `COCCNC(=O)[C@H]1CO[C@H]2CCN(Cc3cccs3)C[C@H]2C1` it is -108%; for `COc1cccc(C(c2c(C)n[nH]c2O)c2c(C)n[nH]c2O)c1OC` it is 12.4%. Take `Cc1ccc(C2CSCCN2C(=O)c2ccsc2)o1` (stereo not given): the cytotoxicity at 10 µM was 1.68%. As to `NC(=O)N1CCCC(C(=O)N2CCN(c3nsc4ccccc34)CC2)C1` (stereo not given), the cytotoxicity at 10 µM was found to be 7.86%.

Consider `CC(C)(C)CC(=O)N1CCCC2(CC(C(=O)Nc3ccccc3)=NO2)C1` (stereo not given), for which the cytotoxicity at 10 µM was -6.63%. With `CCn1cc(CN2CCC(CNC(C)=O)CC2)cc1C#N`, the cytotoxicity at 10 µM is -6.21%. As for `CNC(=O)[C@H]1C[C@@H]2CN(S(=O)(=O)c3cccc(C)c3)C[C@@H]2N1C`, the cytotoxicity at 10 µM was 1.59%.

`c1cnc(N2CCC3(CCN(CC4CCOC4)CC3)CC2)nc1` (stereo not given): the cytotoxicity at 10 µM is -1.22%.

For the origin of these results see ChEMBL document CHEMBL4513216, “Probing the Open Global Health Chemical Diversity Library for Multistage-Active Starting Points for Next-Generation Antimalarials” (ACS Infect Dis, 2020).
